Compound activity deposited in PubChem by several laboratories.
APP 5'UTR act: APP 5'UTR luciferase reporter activation | activation, % at 2 µM | SH-SY5Y APP 5'UTR luciferase reporter, luminescence; zero percent = DMSO vehicle wells | 1% of 190,000 active;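 active = activation above a set limit, based on mean plus 3 SD of controls, cut at about 140% in these data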
STAT1 act: increases IFN-gamma driven STAT1 reporter signal; NIH 3T3 STAT1-luciferase reporter, luminescence; 100% = IFN-gamma alone, no compound; activation (% of control), % at 5.5 µM; 2.6% of 200,000 active;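 active = activation above the screen-wide mean activation plus 3 SD, cut at about 130% in these data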
FLuc inhib CS: Photinus pyralis luciferase inhibition counter-screen | ATPLite firefly luciferase biochemical luminescence, 10 min | inhibition, % at 10 µM | 1.5% of 200,000 active | AID 1006;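 active = inhibition above about 50% when tested at 10 µM, limit read from the data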
Target sequence (P08659 whole entry, looked up): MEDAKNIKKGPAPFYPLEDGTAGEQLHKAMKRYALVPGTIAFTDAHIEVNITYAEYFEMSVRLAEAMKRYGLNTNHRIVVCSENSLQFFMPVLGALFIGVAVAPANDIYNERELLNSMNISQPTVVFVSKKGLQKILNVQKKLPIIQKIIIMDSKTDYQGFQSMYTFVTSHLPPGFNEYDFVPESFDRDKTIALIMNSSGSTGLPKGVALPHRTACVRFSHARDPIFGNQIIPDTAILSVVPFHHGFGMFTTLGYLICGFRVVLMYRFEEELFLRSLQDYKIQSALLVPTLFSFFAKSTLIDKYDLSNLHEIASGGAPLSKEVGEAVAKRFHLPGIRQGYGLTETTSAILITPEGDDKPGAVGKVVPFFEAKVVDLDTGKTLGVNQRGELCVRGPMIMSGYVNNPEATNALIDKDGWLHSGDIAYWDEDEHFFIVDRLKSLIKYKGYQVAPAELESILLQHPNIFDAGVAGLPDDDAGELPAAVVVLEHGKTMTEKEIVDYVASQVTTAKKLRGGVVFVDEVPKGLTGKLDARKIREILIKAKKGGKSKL
APP 5UTR inh: APP translation inhibition. inhibition, % at 2 µM. AID 1285. 0.82% of 190,000 active. SH-SY5Y APP 5'UTR-luciferase reporter, luminescence;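 active = inhibition above a set limit, derived from the sample mean plus 3 SD, cut at about 45% in these data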
FLuc stim CS: affects firefly luciferase, flagging false hits in luciferase stimulation screens | activation factor at 10 µM | ATPlite luciferase biochemical, luminescence, 10 min; 0 = ATP-free wells, 1 = DMSO control | P08659 | 200,000 tested, under 10 active | AID 1027;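 active = luciferase activation factor, scaled between plate controls, of at least 2 with compound at 10 µM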
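Material: Luciferase/luciferin reagent mix; Doses: test compounds dosed from 2 mM stocks in 100% DMSO; Schedule: 10 min incubation after luciferase reagent addition, room temperature; Measured by: luminescence from luciferase reaction; Read-out: luminescence gain marking luciferase activators.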
NF-kB expr up: raises NF-kB expression in human neuronal cells. 1.6% of 190,000 active. NF-kB reporter expression; active compounds read high. AID 1239. fold change at 12.5 µM; in the data active = fold change above about 3.3
Each line names hits and unclear results; the compound was inactive in the other large screens. Sampled rows, rich in hits. Any-hit rate of the full collection: about 4.8%.

COc1ccc(C(=O)Cc2ccc3c(c2)OCO3)c(O)c1	STAT1 act 147
Cc1cc(NC(=O)CSc2ncnc3c2cnn3-c2cccc(Cl)c2)no1	none
CC12C(=O)N(c3cccc(OC(=O)c4ccco4)c3)C(=O)C1C1c3ccccc3C2c2ccccc21 (stereo not given)	APP 5UTR inh 51.6
O=C(CSCC(=O)Nc1ccccc1)N/N=C/c1c(O)ccc2ccccc12	APP 5UTR inh 65.9
Cc1ccc(C(=O)Nc2cc3c(cc2Cl)OCCCO3)cc1	STAT1 act 155, NF-kB expr up 4.1
N#Cc1cc2c(nc1SCc1ccncc1)CCC2	STAT1 act 138
CCc1cc2c(=O)n(Cc3ccco3)c(SCC(=O)N3CCCc4ccccc43)nc2s1	none
COc1ccc(C)cc1N=Nc1ccc(O)c2ncccc12	APP 5UTR inh 68
CCOc1cnc(-c2ccc(OC)cc2)o1	STAT1 act 135
Clc1nc2ccccc2cc1-c1nnn(-c2ccccc2)n1	STAT1 act 132.9, NF-kB expr up 5.04
Cc1ccc(C(=O)Oc2cccc(-n3cnnn3)c2)cc1	STAT1 act 135
CCCc1ccc(-c2cc(C(=O)NC3=NCCS3)c3ccccc3n2)cc1	FLuc inhib CS 84.9
CNS(=O)(=O)c1cccc(C(=O)Nc2cccc(Cl)c2)c1	APP 5UTR inh 47.9
CCOC(=O)C1=C(c2ccccc2)O/C(=C(\C(=O)OC)C(F)(F)F)S1	none
COCc1ccc(O)c2ncccc12	none
CCn1c(C)cc(/C=C2/SC(=S)N(CC(=O)O)C2=O)c1C	FLuc inhib CS 80.1
O=C(Cc1cn2ccsc2n1)OCc1nc2ccccc2s1	none
Cc1cc(C)cc(NC(=O)C(=O)NCC2CCCO2)c1 (stereo not given)	none
Cc1ccc(C(=O)N/N=C(/CC(=O)c2cccs2)C(F)(F)F)cc1	none
COc1ccc(/C=C/C(=O)OCC(=O)NCc2ccco2)cc1OC	none
CCOc1ccccc1C(=O)Nc1nnc(SCC(=O)N2CCOCC2)s1	none
COc1cccc(C(=O)Nc2ccccc2)c1	none
O=C(Nc1ccc(Cl)cc1)Nc1cccc(C(=O)O)c1	FLuc inhib CS 76.3
O=C(N/N=C/c1ccccc1)c1[nH]ncc1Br	STAT1 act 130.2, FLuc inhib CS 70.2
CN1CCN(c2nc(-c3cc4ccccc4o3)cs2)CC1	STAT1 act 129.0
O=C(NCC1CCCO1)c1cc(S(=O)(=O)N2CCCC2)c(Cl)cc1Cl (stereo not given)	none
CC(C)(C)NC(=O)c1cccc(NC(=O)CSc2ccccc2)c1	none
Cn1c(SCc2cccc(F)c2)nnc1-c1ccccn1	none
Cc1cccc(C(=O)N[C@H](C(=O)Nc2nc3ccccc3[nH]2)C(C)C)c1	APP 5UTR inh 62
CCCN(CCC)C(=O)Cn1c(=O)n(CCCCCC(=O)Nc2ccccc2)c(=O)c2sccc21	none
O=C(Oc1cccc(-n2cnnn2)c1)c1ccco1	none
c1cncc(-c2noc(-c3cccc4ccccc34)n2)c1	none
CC(C)(C)C1CCC(OC(=O)C[N+]2(C)CCCCC2)CC1 (stereo not given)	none
O=C(O)CCCNc1cc(N2CCC3(CC2)OCCO3)c2noc3c2c1C(=O)c1ccccc1-3	STAT1 act 143
C=CCn1c(C)cc(C(=O)COC(=O)[C@@H](NC(=O)c2ccccc2Cl)C(C)C)c1C	FLuc inhib CS 96.5
CCCSc1nc(=S)n(Cc2ccccc2)c(C)c1C(C)=O	none
O=C(NNC1=NCCCCC1)Nc1cccc(Cl)c1	STAT1 act 136
CNC(=S)NNC(=O)c1sccc1OCc1ccc(Cl)cc1Cl	none
CCOC(=O)N1CCN(Cc2nc3c(c(=O)[nH]c(=O)n3C)n2Cc2cc(C)ccc2C)CC1	none
CCN(CC)c1ccc(/C=C2/SC(=O)N(C(C)C)C2=O)o1	APP 5UTR inh 92.0
O=C(COC(=O)c1ccc[nH]c1=O)c1ccc(Cl)s1	none
Cc1cc(C(=O)CSc2ccc(F)cc2)cc(C)c1OC(=S)N(C)C	APP 5'UTR act 160.0
Cc1ccnc(NC(=O)/C=C/c2cccs2)c1	APP 5'UTR act 191, STAT1 act 137, FLuc inhib CS 92
